According to paper PMC9534497 (Science Advances, 2022):

Assays:
[1] = ThermoFluor assay, melting point of DnaA proteins; format: physicochemical, E. coli
[2] = test system: E. coli EH3287 (∆dnaA/pgsA^+); assay: Subcellular fractionation and immunoblotting of DnaA; format: cell-based; conditions: 0.2% arabinose for 90 min
Procedure, shortened: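 ΔdnaA/pgsA+ cells carrying arabinose-inducible dnaA alleles were grown to OD600 ~0.1, then induced with 0.2% arabinose for 90 min. Lysis used lysozyme (300 μg/ml) plus three freeze-thaw cycles. Cytosol and membranes were separated at 44,000 rpm for 30 min. Membranes were solubilized in octyl-thio-glucoside or CHAPS, recentrifuged and dialysed overnight. Protein levels are relative to wild type, averaged over three biological replicates.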

[3] = Stability of ATP binding of DnaA at 4°, 30° or 42°C, filter retention assay; parameters: species or system E. coli
Procedure, shortened: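 Purified DnaA (1.9 μM) was loaded with 1 μM [α-32P]ATP in PP-60 buffer for 15 min at 4°C, then held at 4°, 30° or 42°C. Aliquots were withdrawn at timed intervals. Bound nucleotide was measured by retention on nitrocellulose filters and scintillation counting.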

[4] = 37°C, at least 60 min, not challenged with acidic phospholipids; cited from earlier work
[5] = ThermoFluor assay with SUVs composed of DOPG; format: physicochemical, E. coli; conditions: ATP-bound form
Procedure, shortened: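 DnaA (10 μM) was pre-incubated with 5 mM ATP on ice for 15 min, then mixed with DOPG small unilamellar vesicles at the stated concentrations. SYPRO Orange (50× dilution) was added to 50 μl final volume. Fluorescence was recorded from 25° to 95°C at 1 min/°. Tm and −dF/dT came from a variable-slope sigmoidal fit.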

E. coli CM742 (dnaA46ts) = assay: Flow cytometry, total DNA content per cell; format: cell-based; conditions: 30°C, 0.2% arabinose, rifampicin and cephalexin 2.5 hours
Procedure, shortened: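 Host is dnaA46ts E. coli transformed with pBAD-derived plasmids carrying wild-type or mutant dnaA under an arabinose promoter. Overnight LB cultures with antibiotics were diluted to OD600 ~0.005 and grown 45 min. Each culture was split: one half got 0.2% arabinose, the other 0.2% glucose. At 30°C to OD600 0.15, then rifampicin (150 μg/ml) plus cephalexin (10 μg/ml) for 2.5 h; DNA content measured by flow cytometry.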

[6] = test system: E. coli CM742 (dnaA46ts) carrying pRD (seqA); assay: Growth of dnaA46ts cells with SeqA-expressing plasmid pRD; format: cell-based; conditions: 30°C, IPTG 50 μM (SeqA expressed), no arabinose, 0.2% arabinose or 0.2% glucose
Procedure, shortened: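 Cells carrying the IPTG-inducible seqA plasmid were made competent on LB-agar with tetracycline and 50 μM IPTG. They were transformed with pBAD-based dnaA plasmids and selected at 30°C on tetracycline (12.5 μg/ml) plus ampicillin (100 μg/ml). Single colonies were grown in LB to OD600 ~0.1. Equal OD units were replica-plated with no sugar, 0.2% arabinose or 0.2% glucose.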

E. coli EH3827 = assay: In vivo replication assay, poriC transformation of ∆dnaA cells; format: cell-based; conditions: 0.1 or 0.2% arabinose, versus DnaA WT
[7] = ATP-bound form, protein 10 μM, ATP 5 mM, no SUVs (Fig. 7C)
[8] = protein 5 μM with ATP 5 mM (Fig. 2)

Molecule	melting point [1, 7]	melting point [1, 8]	DnaA in OTG-solubilized membrane fraction (immunoblotting) [2]	retention of bound ATP ([3]; 4°, 30° and 42°C, up to 60 min)	melting point (peak) ([5]; 100 μM DOPG SUVs (Fig. 7E))	also measured
DnaA(WT): wild-type E. coli chromosomal replication initiator protein DnaA, purified 10× histidine-tagged (protein, left off: His10, N-terminal, state not stated) MSLSLWQQCLARLQDELPATEFSMWIRPLQAELSDNTLALYAPNRFVLDWVRDKYLNNINGLLTSFCGADAPQLRFEVGTKPVTQTPQAAVTSNVAAPAQVAQTQPQRAAPSTRSGWDNVPAPAEPTYRSNVNVKHTFDNFVEGKSNQLARAAARQVADNPGGAYNPLFLYGGTGLGKTHLLHAVGNGIMARKPNAKVVYMHSERFVQDMVKALQNNAIEEFKRYYRSVDALLIDDIQFFANKERSQEEFFHTFNALLEGNQQIILTSDRYPKEINGVEDRLKSRFGWGLTVAIEPPELETRVAILMKKADENDIRLPGEVAFFIAKRLRSNVRELEGALNRVIANANFTGRAITIDFVREALRDLLALQEKLVTIDNIQKTVAEYYKIKVADLLSKRRSRSVARPRQMAMALAKELTNHSLPEIGDAFGGRDHTTVLHACRKIEQLREESHDIKEDFSNLIRTLSS	approximately 57 °C	57 °C	retained in the OTG-solubilized membrane fractions	retained ATP at different temperatures comparably	44 °C	ATP-DnaA complex remaining intact [4]: > 90%
DnaA(A184V): control DnaA mutant defective in ATP binding, changed residue within nucleotide-binding pocket of domain III (protein, UniProt P03004 1-467, looked up, variant A184V) Chromosomal replication …: MSLSLWQQCLARLQDELPATEFSMWIRPLQAELSDNTLALYAPNRFVLDWVRDKYLNNINGLLTSFCGADAPQLRFEVGTKPVTQTPQAAVTSNVAAPAQVAQTQPQRAAPSTRSGWDNVPAPAEPTYRSNVNVKHTFDNFVEGKSNQLARAAARQVADNPGGAYNPLFLYGGTGLGKTHLLHVVGNGIMARKPNAKVVYMHSERFVQDMVKALQNNAIEEFKRYYRSVDALLIDDIQFFANKERSQEEFFHTFNALLEGNQQIILTSDRYPKEINGVEDRLKSRFGWGLTVAIEPPELETRVAILMKKADENDIRLPGEVAFFIAKRLRSNVRELEGALNRVIANANFTGRAITIDFVREALRDLLALQEKLVTIDNIQKTVAEYYKIKVADLLSKRRSRSVARPRQMAMALAKELTNHSLPEIGDAFGGRDHTTVLHACRKIEQLREESHDIKEDFSNLIRTLSS	–	49 °C	–	–	–	overreplication / DNA content per cell upon induction of DnaA (E. coli CM742 (dnaA46ts)): more extensive; growth on LB-agar plates [6]: showed growth at 30 °C; retention of bound ATP ([3]; 4° and 30°C, with reduced affinity): maintained its ATP form; reduction in the number of transformants (E. coli EH3827): at least 50 fold
DnaA(D118A) (protein, UniProt P03004 1-467, looked up, variant D118A) Chromosomal replication …: MSLSLWQQCLARLQDELPATEFSMWIRPLQAELSDNTLALYAPNRFVLDWVRDKYLNNINGLLTSFCGADAPQLRFEVGTKPVTQTPQAAVTSNVAAPAQVAQTQPQRAAPSTRSGWANVPAPAEPTYRSNVNVKHTFDNFVEGKSNQLARAAARQVADNPGGAYNPLFLYGGTGLGKTHLLHAVGNGIMARKPNAKVVYMHSERFVQDMVKALQNNAIEEFKRYYRSVDALLIDDIQFFANKERSQEEFFHTFNALLEGNQQIILTSDRYPKEINGVEDRLKSRFGWGLTVAIEPPELETRVAILMKKADENDIRLPGEVAFFIAKRLRSNVRELEGALNRVIANANFTGRAITIDFVREALRDLLALQEKLVTIDNIQKTVAEYYKIKVADLLSKRRSRSVARPRQMAMALAKELTNHSLPEIGDAFGGRDHTTVLHACRKIEQLREESHDIKEDFSNLIRTLSS	–	no shift	–	retained ATP at different temperatures comparably	–	–
Apo-DnaA: DnaA protein without bound nucleotide, ground or inactive state (protein, UniProt P03004 1-467, looked up, nucleotide-free) Chromosomal replication …: MSLSLWQQCLARLQDELPATEFSMWIRPLQAELSDNTLALYAPNRFVLDWVRDKYLNNINGLLTSFCGADAPQLRFEVGTKPVTQTPQAAVTSNVAAPAQVAQTQPQRAAPSTRSGWDNVPAPAEPTYRSNVNVKHTFDNFVEGKSNQLARAAARQVADNPGGAYNPLFLYGGTGLGKTHLLHAVGNGIMARKPNAKVVYMHSERFVQDMVKALQNNAIEEFKRYYRSVDALLIDDIQFFANKERSQEEFFHTFNALLEGNQQIILTSDRYPKEINGVEDRLKSRFGWGLTVAIEPPELETRVAILMKKADENDIRLPGEVAFFIAKRLRSNVRELEGALNRVIANANFTGRAITIDFVREALRDLLALQEKLVTIDNIQKTVAEYYKIKVADLLSKRRSRSVARPRQMAMALAKELTNHSLPEIGDAFGGRDHTTVLHACRKIEQLREESHDIKEDFSNLIRTLSS	–	–	–	–	–	melting point ([1]; Apo form, no ATP): 44 °C
DnaA(L366K): DnaA with substitution L366K in the AAA+ membrane-binding region (protein, UniProt P03004 1-467, looked up, variant L366K) Chromosomal replication …: MSLSLWQQCLARLQDELPATEFSMWIRPLQAELSDNTLALYAPNRFVLDWVRDKYLNNINGLLTSFCGADAPQLRFEVGTKPVTQTPQAAVTSNVAAPAQVAQTQPQRAAPSTRSGWDNVPAPAEPTYRSNVNVKHTFDNFVEGKSNQLARAAARQVADNPGGAYNPLFLYGGTGLGKTHLLHAVGNGIMARKPNAKVVYMHSERFVQDMVKALQNNAIEEFKRYYRSVDALLIDDIQFFANKERSQEEFFHTFNALLEGNQQIILTSDRYPKEINGVEDRLKSRFGWGLTVAIEPPELETRVAILMKKADENDIRLPGEVAFFIAKRLRSNVRELEGALNRVIANANFTGRAITIDFVREALRDKLALQEKLVTIDNIQKTVAEYYKIKVADLLSKRRSRSVARPRQMAMALAKELTNHSLPEIGDAFGGRDHTTVLHACRKIEQLREESHDIKEDFSNLIRTLSS	54 °C	–	retained in the OTG-solubilized membrane fractions	–	did not shift further	melting point (peak) ([5]; 25 μM DOPG SUVs (Fig. 7D)): 50 °C
mutant DnaA protein where Asp^118 is substituted with Gly: DnaA mutant, Asp^118 substituted with Gly (protein, UniProt P03004 1-467, looked up, variant D118G) Chromosomal replication …: MSLSLWQQCLARLQDELPATEFSMWIRPLQAELSDNTLALYAPNRFVLDWVRDKYLNNINGLLTSFCGADAPQLRFEVGTKPVTQTPQAAVTSNVAAPAQVAQTQPQRAAPSTRSGWGNVPAPAEPTYRSNVNVKHTFDNFVEGKSNQLARAAARQVADNPGGAYNPLFLYGGTGLGKTHLLHAVGNGIMARKPNAKVVYMHSERFVQDMVKALQNNAIEEFKRYYRSVDALLIDDIQFFANKERSQEEFFHTFNALLEGNQQIILTSDRYPKEINGVEDRLKSRFGWGLTVAIEPPELETRVAILMKKADENDIRLPGEVAFFIAKRLRSNVRELEGALNRVIANANFTGRAITIDFVREALRDLLALQEKLVTIDNIQKTVAEYYKIKVADLLSKRRSRSVARPRQMAMALAKELTNHSLPEIGDAFGGRDHTTVLHACRKIEQLREESHDIKEDFSNLIRTLSS	–	55 °C	–	–	–	–
